The record followed here is ChEMBL document CHEMBL1149451, “Design, synthesis, and biological evaluation of 3,4-diarylmaleimides as angiogenesis inhibitors” (J Med Chem, 2006).

Calls of active or inactive are those of the source. The calls are words filed in the database; no cut-off is given here.

One experiment has as its target Tubulin (Sus scrofa) (UniProt P02554+P02550). The experiment is described as follows: Inhibition of tubulin polymerization in porcine brain upto 10 uM. The method, boiled down:
(§1)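 Microtubule protein isolated from porcine brain, 1 mg/mL, polymerized 20 min at 37 °C in PIPES buffer with 10 mM GTP, pH 6.8. Turbidity followed at 360 nm; assembly compared with an effector-free control.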

Experiment [1] deals with Cyclin-dependent kinase 2/cyclin E (Homo sapiens) (UniProt P24864+P24941+O96020). Put plainly: Inhibition of human CDK2/cycE expressed in Sf9 cells at 100 uM; values are per cent of control.
Experiment [2] addresses Angiopoietin-1 receptor (Homo sapiens) (UniProt Q02763). The experiment is described as follows: Inhibition of human TIE2 expressed in Sf9 cells at 100 uM; values are per cent of control.
The target of experiment [3] is CDK6/cyclin D1 (Homo sapiens) (UniProt P24385+Q00534). Put plainly: Inhibition of human CDK6/cycD1 expressed in Sf9 cells at 10 uM; values are per cent of control.
Experiment [4] has as its target T1, Vascular endothelial growth factor receptor 2 (Homo sapiens, UniProt P35968). Put plainly: Inhibition of human VEGFR2 expressed in Sf9 cells at 100 uM; values are per cent of control.
Experiment [5] concerns the target Protein kinase C alpha type (Mus musculus) (UniProt P20444). The experiment is described as follows: Inhibition of mouse PKC alpha expressed in Sf9 cells at 100 uM. Conditions: values are per cent of control.
For experiment [6], the species on record is Gallus gallus. Put plainly: Inhibition of vessel growth in chick embryo assay at 10 ug after 24 h. The experiment is classed as functional. The method, boiled down:
(§2)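 Chick embryo assay. White leghorn eggs incubated at 37.5 °C; window opened at 70 h after removing albumen. At 75 h, compound in DMSO stock was mixed into 2% agarose and given as 10 µL pellets, 15 per experiment, on the area vasculosa.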

The target in experiment [7] is T2, Protein kinase C iota type (Homo sapiens) (UniProt P41743).
T2 sequence (whole entry): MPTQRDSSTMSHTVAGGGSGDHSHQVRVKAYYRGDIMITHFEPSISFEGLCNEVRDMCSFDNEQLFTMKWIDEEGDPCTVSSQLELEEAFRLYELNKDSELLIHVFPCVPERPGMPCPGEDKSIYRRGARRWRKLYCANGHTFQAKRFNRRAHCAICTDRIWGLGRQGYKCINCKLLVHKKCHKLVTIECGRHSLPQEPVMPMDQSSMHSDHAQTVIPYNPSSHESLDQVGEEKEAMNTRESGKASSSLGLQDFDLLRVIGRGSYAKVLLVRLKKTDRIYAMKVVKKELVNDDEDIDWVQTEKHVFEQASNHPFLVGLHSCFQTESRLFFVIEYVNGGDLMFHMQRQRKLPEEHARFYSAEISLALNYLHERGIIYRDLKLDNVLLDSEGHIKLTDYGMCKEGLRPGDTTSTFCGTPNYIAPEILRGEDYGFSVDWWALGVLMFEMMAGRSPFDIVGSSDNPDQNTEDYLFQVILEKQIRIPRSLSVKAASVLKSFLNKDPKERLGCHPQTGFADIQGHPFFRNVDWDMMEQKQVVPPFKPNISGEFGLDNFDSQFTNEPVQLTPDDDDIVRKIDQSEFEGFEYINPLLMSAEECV
The experiment is described as follows: Inhibition of human PKC iota expressed in Sf9 cells at 10 uM; values are per cent of control.

The target of the next experiment is Tubulin (Sus scrofa, UniProt P02554+P02550). The experiment is described as follows: Inhibition of tubulin polymerization in porcine brain. The method, boiled down: as §1
The target in experiment [8] is T1, Vascular endothelial growth factor receptor 2. The experiment is described as follows: Inhibition of human VEGFR2.
The species named for experiment [9] is Gallus gallus. Put plainly: Inhibition of vessel growth in chick embryo assay at 20 ug after 24 h. Format: functional. The method, boiled down:
as §2

Experiment [10] is filed under the species Gallus gallus. Put plainly: Inhibition of vessel growth in chick embryo assay at 50 ug after 24 h. Format: functional. The method, boiled down: as §2

Sequence of Angiopoietin-1 receptor (Homo sapiens) (Q02763 whole entry): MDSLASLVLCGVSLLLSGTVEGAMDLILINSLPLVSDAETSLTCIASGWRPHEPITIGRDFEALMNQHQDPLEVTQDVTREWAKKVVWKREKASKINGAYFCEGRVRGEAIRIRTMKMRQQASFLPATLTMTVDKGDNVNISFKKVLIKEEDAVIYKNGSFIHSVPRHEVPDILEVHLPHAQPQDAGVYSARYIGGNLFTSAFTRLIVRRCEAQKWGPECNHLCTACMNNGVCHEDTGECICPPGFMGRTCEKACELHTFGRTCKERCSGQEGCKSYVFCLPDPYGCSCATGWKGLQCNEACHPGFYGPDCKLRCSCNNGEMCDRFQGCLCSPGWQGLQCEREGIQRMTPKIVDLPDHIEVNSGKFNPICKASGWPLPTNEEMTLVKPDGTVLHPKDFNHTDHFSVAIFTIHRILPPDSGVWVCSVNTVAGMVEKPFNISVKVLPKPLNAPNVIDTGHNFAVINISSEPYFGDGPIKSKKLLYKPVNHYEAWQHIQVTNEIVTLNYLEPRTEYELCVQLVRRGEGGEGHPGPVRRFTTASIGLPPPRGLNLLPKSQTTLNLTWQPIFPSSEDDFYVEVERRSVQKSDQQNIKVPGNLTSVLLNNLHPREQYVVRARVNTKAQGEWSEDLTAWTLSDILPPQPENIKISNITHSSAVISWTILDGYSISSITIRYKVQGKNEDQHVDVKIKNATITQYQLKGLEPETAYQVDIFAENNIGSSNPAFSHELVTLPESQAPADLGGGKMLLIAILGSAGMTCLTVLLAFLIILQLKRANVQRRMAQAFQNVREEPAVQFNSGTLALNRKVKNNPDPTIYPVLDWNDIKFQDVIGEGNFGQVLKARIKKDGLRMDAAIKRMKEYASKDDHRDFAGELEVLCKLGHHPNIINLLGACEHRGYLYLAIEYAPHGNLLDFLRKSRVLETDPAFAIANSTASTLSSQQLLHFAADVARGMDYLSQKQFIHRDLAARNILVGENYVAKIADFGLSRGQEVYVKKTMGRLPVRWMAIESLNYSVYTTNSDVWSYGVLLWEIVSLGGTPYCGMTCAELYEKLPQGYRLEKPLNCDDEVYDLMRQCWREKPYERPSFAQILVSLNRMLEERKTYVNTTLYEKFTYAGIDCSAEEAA
Sequence of Tubulin (Sus scrofa) (P02550 whole entry, looked up): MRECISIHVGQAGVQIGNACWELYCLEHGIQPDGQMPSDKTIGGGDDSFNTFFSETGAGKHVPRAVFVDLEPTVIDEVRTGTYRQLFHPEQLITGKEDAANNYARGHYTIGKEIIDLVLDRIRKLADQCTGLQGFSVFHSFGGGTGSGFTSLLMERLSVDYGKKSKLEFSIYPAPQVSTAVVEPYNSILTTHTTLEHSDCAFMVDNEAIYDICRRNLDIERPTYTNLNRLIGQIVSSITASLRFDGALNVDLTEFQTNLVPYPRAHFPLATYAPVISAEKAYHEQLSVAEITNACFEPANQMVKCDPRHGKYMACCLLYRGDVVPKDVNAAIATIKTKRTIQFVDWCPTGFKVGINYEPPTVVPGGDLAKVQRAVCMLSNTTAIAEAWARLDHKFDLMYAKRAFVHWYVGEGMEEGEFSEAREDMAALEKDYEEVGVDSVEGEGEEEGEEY
Sequence of Tubulin (Sus scrofa) (P02554 whole entry, looked up): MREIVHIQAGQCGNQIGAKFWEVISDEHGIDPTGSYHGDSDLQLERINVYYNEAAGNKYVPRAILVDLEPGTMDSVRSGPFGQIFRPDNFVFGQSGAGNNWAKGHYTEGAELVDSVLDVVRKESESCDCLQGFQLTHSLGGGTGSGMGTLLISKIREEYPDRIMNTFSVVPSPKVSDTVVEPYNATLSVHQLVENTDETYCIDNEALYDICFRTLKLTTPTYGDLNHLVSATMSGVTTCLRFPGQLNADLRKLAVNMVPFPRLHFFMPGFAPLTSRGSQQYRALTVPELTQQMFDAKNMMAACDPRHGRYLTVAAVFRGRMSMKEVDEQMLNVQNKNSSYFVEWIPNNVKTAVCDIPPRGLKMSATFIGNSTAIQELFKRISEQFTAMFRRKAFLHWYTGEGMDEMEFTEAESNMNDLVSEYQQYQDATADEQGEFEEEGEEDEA
T1 sequence (P35968 whole entry): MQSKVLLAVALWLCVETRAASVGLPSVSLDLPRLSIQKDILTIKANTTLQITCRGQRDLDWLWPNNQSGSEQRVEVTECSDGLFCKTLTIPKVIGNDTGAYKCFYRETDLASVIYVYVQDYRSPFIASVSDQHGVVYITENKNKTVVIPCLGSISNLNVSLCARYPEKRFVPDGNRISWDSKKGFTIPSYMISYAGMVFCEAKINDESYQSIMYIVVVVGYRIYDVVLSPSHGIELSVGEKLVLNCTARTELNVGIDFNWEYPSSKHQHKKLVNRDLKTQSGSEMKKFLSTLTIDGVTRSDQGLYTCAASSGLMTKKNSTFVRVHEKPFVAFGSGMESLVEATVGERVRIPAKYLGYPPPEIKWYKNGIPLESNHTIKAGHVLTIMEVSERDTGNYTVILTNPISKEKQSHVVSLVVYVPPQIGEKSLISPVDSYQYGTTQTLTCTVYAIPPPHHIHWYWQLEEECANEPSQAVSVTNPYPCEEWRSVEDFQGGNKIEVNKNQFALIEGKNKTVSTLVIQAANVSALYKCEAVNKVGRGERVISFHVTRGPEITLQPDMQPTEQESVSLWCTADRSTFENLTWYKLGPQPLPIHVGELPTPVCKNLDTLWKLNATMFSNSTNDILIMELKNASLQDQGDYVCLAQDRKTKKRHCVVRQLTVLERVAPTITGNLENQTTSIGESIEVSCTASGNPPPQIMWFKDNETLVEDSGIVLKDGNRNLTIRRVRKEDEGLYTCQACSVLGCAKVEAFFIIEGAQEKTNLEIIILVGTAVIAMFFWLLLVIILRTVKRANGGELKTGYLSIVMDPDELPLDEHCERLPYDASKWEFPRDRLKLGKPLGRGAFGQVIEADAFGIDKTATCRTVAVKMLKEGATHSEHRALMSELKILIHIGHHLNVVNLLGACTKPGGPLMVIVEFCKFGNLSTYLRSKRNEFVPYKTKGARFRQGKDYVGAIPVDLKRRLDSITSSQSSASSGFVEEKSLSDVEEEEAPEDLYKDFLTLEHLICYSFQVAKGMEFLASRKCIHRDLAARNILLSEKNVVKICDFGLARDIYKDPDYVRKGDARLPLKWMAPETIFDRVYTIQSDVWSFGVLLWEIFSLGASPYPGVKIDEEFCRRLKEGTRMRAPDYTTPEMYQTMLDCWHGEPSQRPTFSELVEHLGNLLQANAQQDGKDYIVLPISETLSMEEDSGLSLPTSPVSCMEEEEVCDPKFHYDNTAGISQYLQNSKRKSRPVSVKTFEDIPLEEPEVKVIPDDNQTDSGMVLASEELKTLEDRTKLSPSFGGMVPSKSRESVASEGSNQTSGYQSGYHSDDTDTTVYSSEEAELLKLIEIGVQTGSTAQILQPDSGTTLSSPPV

For orientation: residual activity means the signal under treatment as a percentage of the control signal. By Inhibition is commonly meant the share of the control response that was lost under treatment. The low end stands for a response near the control, the high end for a response far below the control. Regarding `COc1ccc(C2=C(c3cc(OC)c(OC)c(OC)c3)C(=O)NC2=O)cc1`, at Tubulin (Sus scrofa), the inhibition result was “inactive”. For the same compound, the residual activity in experiment [1] was 89%; in experiment [2], 92%; in experiment [3] it was 79%; in [4], 43%; in experiment [5], 85%; in experiment [7] it was 97%. The Inhibition in the experiment listed under Gallus gallus [6] turned out to be 27.3%.

Usually IC50 stands for the midpoint of a concentration-inhibition curve. A higher IC50 goes with a need for much substance. With `COc1ccc(C2=C(c3cc(OC)c(OC)c(OC)c3)C(=O)NC2=O)cc1O`, the residual activity in experiment [1] turned out to be 84%; in experiment [2] it was 85%; in [3], 70%; in experiment [4] it was 32%; in experiment [5], 69%; in experiment [7], 103%. In addition, the Inhibition in the experiment listed under Gallus gallus [6] worked out at 76.9%. The compound also yielded an IC50 on Tubulin of 7600 nM.

In the case of `COc1ccc(C2=C(c3ccc(OC)cc3)C(=O)NC2=O)cc1`, on Tubulin (Sus scrofa), the inhibition result is “inactive”. The residual activity in experiment [1] worked out at 103%; in experiment [2], 12%; in experiment [3], 96%; in experiment [4], 93%; in [5], 96%; in [7], 95%. The compound further showed an Inhibition in the experiment listed under Gallus gallus [6] of 47.4%.

For `COc1cc(C2=C(c3cc[nH]c3)C(=O)NC2=O)cc(OC)c1OC`, the inhibition result at Tubulin (Sus scrofa) is “inactive”. In addition, the residual activity in experiment [1] is 71%; in experiment [2], 77%; in experiment [3], 80%; in experiment [4], 16%; in [5], 67%; in experiment [7], 92%. The compound also registered an IC50 in experiment [8] of 2500 nM. Moreover, in the experiment filed under Gallus gallus [9], the Inhibition is on record as 47.2%.

`COc1ccc(C2=C(c3ccccc3)C(=O)NC2=O)cc1`: the inhibition entry on Tubulin (Sus scrofa) was “inactive”. The same compound displayed an Inhibition in the experiment listed under Gallus gallus [10] of 16.4%. In addition, the residual activity in experiment [1] came to 95%; in [2] it was 12%; in experiment [3] it was 81%; in [4] it was 101%; in experiment [5], 105%; in experiment [7] it was 102%.

Regarding `O=C1NC(=O)C(c2ccccc2)=C1c1ccccc1`, the inhibition result on Tubulin (Sus scrofa) was “inactive”. Moreover, the Inhibition in the experiment filed under Gallus gallus [10] came out at 11.3%. Moreover, the residual activity is 93% in experiment [1]; 10% in [2]; 53% in [3]; 88% in [4]; 102% in experiment [5]; 97% in experiment [7].

In the case of `COc1cc(C2=C(c3ccccc3)C(=O)NC2=O)cc(OC)c1OC`, at Tubulin (Sus scrofa), the inhibition result is “inactive”. In the experiment listed under Gallus gallus [10], the Inhibition turned out to be 32.2%. The residual activity in experiment [1] amounted to 88%; in experiment [2], 10%; in [3], 69%; in experiment [4] it was 64%; in experiment [5], 91%; in experiment [7], 99%.

For `COc1ccc(C2=C(c3ccccc3)C(=O)NC2=O)cc1OC`, the inhibition entry on Tubulin (Sus scrofa) is “inactive”. In the experiment listed under Gallus gallus [10], this compound registered an Inhibition of 2.8%. Also, the residual activity worked out at 82% in experiment [1]; 98% in [2]; 89% in experiment [3]; 71% in [4]; 86% in experiment [5]; 94% in experiment [7].
